Measured values taken from PMC5900865 (Clinical Pharmacology in Drug Development, 2017).

Key:
CYP3A4/5 = settings: cited from earlier work
CYP2E1 = settings: cited from earlier work
CYP2C8 = settings: cited from earlier work
CYP2C9 = settings: cited from earlier work
[1] = Study 1B multiple-dose pharmacokinetics; assay type: in vivo, human
Outline: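 Men (5, 10, 20 mg) and women (5, 10 mg) were dosed orally, fed, daily for 12 days. Plasma was sampled on day 1 predose to […]. Urine came from the 5 mg cohort predose days 1–16 then in 24-h intervals, and for 10/20 mg on day 12 at 0–24 h. Analysis was by HPLC-MS/MS and noncompartmental.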

CYP1A2 = settings: cited from earlier work
healthy adult men [2] = experiment: Study 1A safety evaluation; assay type: in vivo, human
Outline: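 Randomized, double-blind, placebo-controlled study in healthy Japanese men. Single oral doses rose from 2.5 to 40 mg, doubling over 5 cohorts of 9 (2:1 drug:placebo). Each escalation followed review of safety data to day 5 and PK data to 48 h. AEs, body weight, vital signs, 12-lead ECG and haematology, chemistry, coagulation and urinalysis were recorded. TEAE incidence, intensity and drug relationship were compared with placebo.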

CYP2A6 = settings: cited from earlier work
CYP2D6 = settings: cited from earlier work
[3] = Study 1A single-rising-dose pharmacokinetics; assay type: in vivo, human; settings: for Tmax / half-life / AUC(0-inf) / Cmax: human, plasma; for CL/F / Fe0–48, cumulative excretion ratio (% of dose): fasted, men; for Fe0–48, cumulative excretion ratio (% of dose): urine 0 to 48 hours
Outline: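 Healthy men received single oral doses of 2.5–40 mg. The 2.5 mg cohort was redosed fed (30 min post-breakfast) on day 15 after a 14-day washout. EDTA plasma was sampled predose and 1–216 h postdose; urine was pooled at 0–6, 6–12, 12–24 and 24–48 h. Samples were stored at ≤ −20 °C, liquid–liquid extracted and assayed by HPLC-MS/MS. Parameters came from noncompartmental analysis.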

healthy adult men [4] = experiment: Study 3 safety evaluation; assay type: in vivo, human; settings: single 10 mg
[5] = test system: elderly adult men and women; experiment: Study 2 safety evaluation; assay type: in vivo, human; settings: elderly population, single dose of 10 mg
Outline: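 Elderly Japanese adults aged 65–85 (10 men, 10 women) were randomized 4:1, double-blind, to one oral 10 mg dose or placebo. Dosing was fasted, in the morning of day 1. Participants stayed on site days 1–5 and were discharged day 6. AEs, weight, vital signs, 12-lead ECG and haematology, chemistry, coagulation and urinalysis were recorded. TEAE incidence and intensity were compared with placebo.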

[6] = Study 3 food-effect pharmacokinetics; assay type: in vivo, human
Outline: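 Open-label two-period crossover in healthy men given 10 mg orally on days 1 and 15, fasted or fed. Fasted dosing followed ≥10 h fasting, with water. Fed dosing came within 10 min after a high-fat breakfast (≥900 kcal, ≥35% fat) eaten within 20 min. Plasma was sampled predose to 168 h; urine was pooled to 168 h. Log-transformed Cmax/AUC were analysed by ANOVA with 90% CI of back-transformed LS mean ratios. Tmax used Wilcoxon signed-rank.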

[7] = test system: healthy adult men and women; experiment: Study 1B safety evaluation; assay type: in vivo, human
Outline: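 Double-blind, placebo-controlled (2:1) multiple-dose study. Men received 5, 10 or 20 mg and women 5 or 10 mg, oral and fed, daily on days 1–12. Women were dosed only after that dose was assessed in men. Participants were discharged day 17, with post-study exam day 20. AEs, weight, vitals, 12-lead ECG and clinical labs were recorded. TEAE incidence, intensity and drug relationship were assessed by dose and sex versus placebo.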

healthy Japanese adults = experiment: Safety evaluation across all 3 studies; assay type: in vivo, human; settings: any of the studies
[8] = day 12, female, 5 mg daily, n = 5, mean (SD)
[9] = day 12, female, 10 mg daily, n = 6, mean (SD)
[10] = day 12, male, 5 mg daily, n = 6, mean (SD)
[11] = day 12, male, 10 mg daily, n = 6, mean (SD)
[12] = day 12, male, 20 mg daily, n = 6, mean (SD)
[13] = single 2.5 mg, n = 5, mean (SD)

SMILES: Cc1ccc(Sc2ccccc2N2CCNCC2)c(C)c1 [Vortioxetine, 1‐[2‐(2,4‐dimethylphenylsulfanyl)phenyl]piperazine]
- inhibitory or inducing effect in vitro (CYP3A4/5): No inhibitory or inducing effect
- inhibitory or inducing effect in vitro (CYP2E1): No inhibitory or inducing effect
- inhibitory or inducing effect in vitro (CYP2C8): No inhibitory or inducing effect
- inhibitory or inducing effect in vitro (CYP2C9): No inhibitory or inducing effect
- time to reach steady state ([1]; 5‐ and 20‐mg doses in men and 10‐mg dose in women): approximately 12 days
- steady state of trough plasma concentrations ([1]; 10‐mg dose in men and 5‐mg dose in women): did not reach steady state even after 12 days
- clearance at 12 days ([1]; both, human, plasma, oral): 333 to 867 mL/min
- CL/F ([1]; day 1, female, 5 mg daily, fed, n = 5, mean (SD)): 22.3 (19.6) L/h
- CL/F ([1]; day 1, female, 10 mg daily, fed, n = 6, mean (SD)): 99.3 (104.7) L/h
- CL/F ([1]; day 1, male, 5 mg daily, fed, n = 6, mean (SD)): 30.6 (9.4) L/h
- CL/F ([1]; day 1, male, 10 mg daily, fed, n = 6, mean (SD)): 29.1 (12.0) L/h
- CL/F ([1]; day 1, male, 20 mg daily, fed, n = 6, mean (SD)): 50.4 (17.1) L/h
- CL/F ([1]; day 12, female, 5 mg daily, fed, n = 5, mean (SD)): 20.2 (9.5) L/h
- R(AUC), cumulative ratio of AUC values [1, 8]: 6.0 (2.0)
- R(Cmax), cumulative ratio of Cmax values [1, 8]: 5.0 (1.5)
- CL/F ([1]; day 12, female, 10 mg daily, fed, n = 6, mean (SD)): 69.9 (94.8) L/h
- R(AUC), cumulative ratio of AUC values [1, 9]: 5.3 (2.2)
- R(Cmax), cumulative ratio of Cmax values [1, 9]: 3.9 (1.5)
- CL/F ([1]; day 12, male, 5 mg daily, fed, n = 6, mean (SD)): 33.1 (10.3) L/h
- R(AUC), cumulative ratio of AUC values [1, 10]: 5.2 (1.4)
- R(Cmax), cumulative ratio of Cmax values [1, 10]: 4.4 (1.1)
- CL/F ([1]; day 12, male, 10 mg daily, fed, n = 6, mean (SD)): 23.8 (4.4) L/h
- R(AUC), cumulative ratio of AUC values [1, 11]: 6.2 (0.9)
- R(Cmax), cumulative ratio of Cmax values [1, 11]: 5.1 (0.6)
- CL/F ([1]; day 12, male, 20 mg daily, fed, n = 6, mean (SD)): 51.5 (16.6) L/h
- R(AUC), cumulative ratio of AUC values [1, 12]: 3.9 (1.0)
- R(Cmax), cumulative ratio of Cmax values [1, 12]: 3.2 (0.7)
- AUC(0-t) ([1]; female, human, plasma, oral, 5 mg, AUC0–24, day 1, female, 5 mg daily, fed, n = 5, mean (SD)): 47.1 ng·h/mL
- AUC(0-t) ([1]; female, human, plasma, oral, 5 mg, AUC0–24, day 12, female, 5 mg daily, fed, n = 5, mean (SD)): 284 ng·h/mL
- half-life ([1]; female, human, plasma, oral, 5 mg, T1/2, day 1, female, 5 mg daily, fed, n = 5, mean (SD)): 113 h
- half-life ([1]; female, human, plasma, oral, 5 mg, T1/2, day 12, female, 5 mg daily, fed, n = 5, mean (SD)): 79.8 h
- AUC(0-t) ([1]; female, human, plasma, oral, 10 mg, AUC0–24, day 1, female, 10 mg daily, fed, n = 6, mean (SD)): 53.3 ng·h/mL
- AUC(0-t) ([1]; female, human, plasma, oral, 10 mg, AUC0–24, day 12, female, 10 mg daily, fed, n = 6, mean (SD)): 295 ng·h/mL
- half-life ([1]; female, human, plasma, oral, 10 mg, T1/2, day 1, female, 10 mg daily, fed, n = 6, mean (SD)): 34.2 h
- half-life ([1]; female, human, plasma, oral, 10 mg, T1/2, day 12, female, 10 mg daily, fed, n = 6, mean (SD)): 58 h
- average time to reach steady state ([1]; given a median half‐life of 67 hours): 14 days
- half-life ([1]; human, plasma, oral, median half‐life, as given in the discussion): 67 h
- AUC(0-t) ([1]; male, human, plasma, oral, 5 mg, AUC0–24, day 1, male, 5 mg daily, fed, n = 6, mean (SD)): 31.6 ng·h/mL
- AUC(0-t) ([1]; male, human, plasma, oral, 5 mg, AUC0–24, day 12, male, 5 mg daily, fed, n = 6, mean (SD)): 163 ng·h/mL
- half-life ([1]; male, human, plasma, oral, 5 mg, T1/2, day 1, male, 5 mg daily, fed, n = 6, mean (SD)): 68 h
- half-life ([1]; male, human, plasma, oral, 5 mg, T1/2, day 12, male, 5 mg daily, fed, n = 6, mean (SD)): 58 h
- AUC(0-t) ([1]; male, human, plasma, oral, 10 mg, AUC0–24, day 1, male, 10 mg daily, fed, n = 6, mean (SD)): 71 ng·h/mL
- AUC(0-t) ([1]; male, human, plasma, oral, 10 mg, AUC0–24, day 12, male, 10 mg daily, fed, n = 6, mean (SD)): 432 ng·h/mL
- half-life ([1]; male, human, plasma, oral, 10 mg, T1/2, day 12, male, 10 mg daily, fed, n = 6, mean (SD)): 65.1 h
- AUC(0-t) ([1]; male, human, plasma, oral, 20 mg, AUC0–24, day 1, male, 20 mg daily, fed, n = 6, mean (SD)): 110 ng·h/mL
- AUC(0-t) ([1]; male, human, plasma, oral, 20 mg, AUC0–24, day 12, male, 20 mg daily, fed, n = 6, mean (SD)): 433 ng·h/mL
- half-life ([1]; male, human, plasma, oral, 20 mg, T1/2, day 1, male, 20 mg daily, fed, n = 6, mean (SD)): 44 h
- half-life ([1]; male, human, plasma, oral, 20 mg, T1/2, day 12, male, 20 mg daily, fed, n = 6, mean (SD)): 56.8 h
- Fe0–x, fraction excreted (VOR) ([1]; urine 0 to 24 hours (day 1), female, 5 mg daily, n = 5, mean (SD)): 0.00 (0.0) %
- Fe0–x, fraction excreted (VOR) ([1]; urine 0 to 24 hours (day 1), male, 5 mg daily, n = 6, mean (SD)): 0.00 (0.0) %
- Fe0–x, fraction excreted (VOR) ([1]; urine 0 to 288 hours (day 12), female, 5 mg daily, n = 5, mean (SD)): 0.0494 (0.087) %
- Fe0–x, fraction excreted (VOR) ([1]; urine 0 to 288 hours (day 12), male, 5 mg daily, n = 6, mean (SD)): 0.0072 (0.018) %
- inhibitory or inducing effect in vitro (CYP1A2): No inhibitory or inducing effect
- tolerated single dose (healthy adult men [2]; healthy men): up to 20 mg
- AEs reported (healthy adult men [2]; single 40‐mg dose group): Seven AEs
- inhibitory or inducing effect in vitro (CYP2A6): No inhibitory or inducing effect
- inhibitory or inducing effect in vitro (CYP2D6): No inhibitory or inducing effect
- Tmax ([3]; both, po): 6 to 13 h
- half-life ([3]; male, oral): 50 to 70 h
- AUC(0-inf) ([3]; male, oral, 2.5 mg): 56.5 ng·h/mL
- Cmax ([3]; male, oral, 2.5 mg): 0.8 ng/mL
- Tmax ([3]; male, oral, 2.5 mg): 10 h
- AUC(0-inf) ([3]; male, oral, 5 mg): 188 ng·h/mL
- Cmax ([3]; male, oral, 5 mg): 1.9 ng/mL
- Tmax ([3]; male, oral, 5 mg): 10 h
- half-life ([3]; male, oral, 5 mg): 69.4 h
- AUC(0-inf) ([3]; male, oral, 10 mg): 348 ng·h/mL
- Cmax ([3]; male, oral, 10 mg): 3.5 ng/mL
- Tmax ([3]; male, oral, 10 mg): 10 h
- half-life ([3]; male, oral, 10 mg): 66 h
- AUC(0-inf) ([3]; male, oral, 20 mg): 560 ng·h/mL
- Cmax ([3]; male, oral, 20 mg): 7.7 ng/mL
- Tmax ([3]; male, oral, 20 mg): 9 h
- AUC(0-inf) ([3]; male, oral, 40 mg): 1310 ng·h/mL
- Cmax ([3]; male, oral, 40 mg): 19.4 ng/mL
- Tmax ([3]; male, oral, 40 mg): 6.3 h
- CL/F [3, 13]: 50 (20) L/h
- CL/F ([3]; single 5 mg, n = 6, mean (SD)): 29.6 (10.3) L/h
- CL/F ([3]; single 10 mg, n = 6, mean (SD)): 35.2 (19.2) L/h
- CL/F ([3]; single 20 mg, n = 6, mean (SD)): 41.4 (17.6) L/h
- CL/F ([3]; single 40 mg, n = 4, mean (SD)): 34.0 (13.1) L/h
- Fe0–48, cumulative excretion ratio (% of dose) [3, 13]: 0.0 (0.0) %
- Fe0–48, cumulative excretion ratio (% of dose) ([3]; single 5 mg, n = 6, mean (SD)): 0.0 (0.0) %
- Fe0–48, cumulative excretion ratio (% of dose) ([3]; single 10 mg, n = 6, mean (SD)): 0.007 (0.018) %
- Fe0–48, cumulative excretion ratio (% of dose) ([3]; single 20 mg, n = 6, mean (SD)): 0.023 (0.023) %
- Fe0–48, cumulative excretion ratio (% of dose) ([3]; single 40 mg, n = 4, mean (SD)): 0.034 (0.017) %
- safety profiles, fasted vs fed (healthy adult men [4]): no significant differences in safety profiles
- safety and tolerability [5]: safe and tolerated
- Tmax ([6]; male, human, plasma, oral, 10 mg): 12 h
- 90%CIs for the LS mean ratios of Cmax and AUC (fed vs fasted) ([6]; single 10 mg, no‐effect boundary 90%CI, 0.8–1.25): within the no‐effect boundary
- tolerated multiple dose ([7]; healthy men): up to 20 mg
- tolerated multiple dose ([7]; healthy women): ≤ 10 mg
- intensity of TEAEs ([7]; multiple doses, all groups): all TEAEs were mild in intensity
- deaths or serious AEs (healthy Japanese adults): no deaths or serious AEs leading to trial discontinuation were observed
